Source: ChEMBL document CHEMBL3393040, “An Orally Available BACE1 Inhibitor That Affords Robust CNS Aβ Reduction without Cardiovascular Liabilities” (ACS Med Chem Lett, 2015)
The source made the active and inactive calls. The calls are words filed in the database; no cut-off is given here.

Key:
Beta-secretase 1 [1] = molecular target: T1, Beta-secretase 1 (Homo sapiens, UniProt P56817); assay: Inhibition of human recombinant BACE1 pre-incubated with enzyme for 60 mins before fluorescent substrate addition FRET method
T1 sequence (P56817 whole entry): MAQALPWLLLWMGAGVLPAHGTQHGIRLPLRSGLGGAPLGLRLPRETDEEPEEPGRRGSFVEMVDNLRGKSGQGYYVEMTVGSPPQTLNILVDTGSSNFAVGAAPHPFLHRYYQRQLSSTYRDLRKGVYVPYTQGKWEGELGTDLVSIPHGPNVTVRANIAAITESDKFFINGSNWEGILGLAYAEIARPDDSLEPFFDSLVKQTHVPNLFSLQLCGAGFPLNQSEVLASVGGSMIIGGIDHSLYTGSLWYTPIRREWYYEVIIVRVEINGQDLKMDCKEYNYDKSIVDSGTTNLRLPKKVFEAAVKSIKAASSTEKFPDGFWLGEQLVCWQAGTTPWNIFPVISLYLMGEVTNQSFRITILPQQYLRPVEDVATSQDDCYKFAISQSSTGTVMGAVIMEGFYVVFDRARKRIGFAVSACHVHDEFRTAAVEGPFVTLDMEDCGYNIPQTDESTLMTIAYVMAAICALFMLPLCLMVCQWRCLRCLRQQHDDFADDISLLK

Beta-secretase 1 [2] = molecular target: T1, Beta-secretase 1; assay: Inhibition of BACE1 in HEK293 cells stably expressing APPSW assessed as reduction in Abeta40 level incubated overnight at 0.0005 to 10 uM by ELISA method; format: cell-based
Rhesus monkey = assay: Reduction in Abeta40 level in rhesus monkey CSF at 5 mg/kg, po administered as single dose by ELISA method; format: functional, organism-based; parameters: dose 5 mg/kg; settings: Macaca mulatta
Outline: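 Rhesus monkey time-course PD study after a 5 mg/kg oral dose, with CSF Aβ40 followed over time. An indirect response PK–PD model generated the in vivo unbound plasma IC50.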

Rattus norvegicus [3] = assay: Reduction in Abeta40 level in Sprague-Dawley rat CSF at 3 mg/kg, po administered as single dose after 4 hrs by immunoassay; format: functional, organism-based; parameters: dose 3 mg/kg
Outline: (§1)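 Male Sprague–Dawley rats received a single oral dose. Aβ40 was measured in CSF and brain 4 h later and reported as % reduction. EC50 is expressed as unbound plasma concentration.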

Rattus norvegicus [4] = assay: Reduction in Abeta40 level in Sprague-Dawley rat CSF at 10 mg/kg, po administered as single dose by immunoassay; format: functional; outline: as §1
Rattus norvegicus [5] = assay: Reduction in Abeta40 level in Sprague-Dawley rat CSF at 3 mg/kg, po administered as single dose by immunoassay; format: functional; outline: as §1

SMILES	IC50 (Beta-secretase 1 [1])	IC50 (Beta-secretase 1 [2])	further results
Cc1cc(-c2cc3c(c(F)n2)Oc2ccc(-c4cccnc4F)cc2[C@@]32COC(N)=N2)on1	0.3 nM	23 nM	
NC1=N[C@@]2(CO1)c1cc(-c3cccnc3F)ccc1Oc1c2cc(N2CCC(F)(F)CC2)nc1F		6 nM	
NC1=N[C@@]2(CO1)c1cc(-c3cccnc3F)ccc1Oc1c2cc(-c2ccccc2)nc1F	0.7 nM	8 nM	inhibition in vivo at 10 mg/kg (Rattus norvegicus [4]): 75%
NC1=N[C@@]2(CO1)c1cc(-c3cccnc3F)ccc1Oc1c2cc(-c2ccnc(F)c2)nc1F	0.4 nM	6.5 nM	inhibition in vivo at 3 mg/kg (Rattus norvegicus [5]): 58%
NC1=N[C@@]2(CO1)c1cc(-c3cccnc3F)ccc1Oc1c2cc(-c2ccncc2)nc1F			inhibition in vivo at 3 mg/kg (Rattus norvegicus [5]): 36%
Cc1cc(-c2cc3c(c(F)n2)Oc2ccc(-c4cccnc4F)cc2[C@@]32COC(N)=N2)ccn1		12 nM	

More lines, in order of falling IC50 (Beta-secretase 1 [2]), values ahead:

IC50 (Beta-secretase 1 [1])	IC50 (Beta-secretase 1 [2])	SMILES	further results
	5 nM	NC1=N[C@@]2(CO1)c1cc(-c3cccnc3F)ccc1Oc1c2cc(N2CCOCC2)nc1F	inhibition in vivo at 3 mg/kg (Rattus norvegicus [5]): 69%
	4.8 nM	NC1=N[C@@]2(CO1)c1cc(-c3cccnc3F)ccc1Oc1c2cc(C2=CCCCO2)nc1F	
	4 nM	NC1=N[C@@]2(CO1)c1cc(-c3cccnc3F)ccc1Oc1c2cc(N2CCC(F)(F)C2)nc1F	
0.3 nM	4 nM	NC1=N[C@@]2(CO1)c1cc(-c3ncccc3F)ccc1Oc1c2cc(C2=CCCOC2)nc1F	inhibition (Rhesus monkey): Active; inhibition (Rattus norvegicus [3]): Active
0.3 nM	4 nM	NC1=N[C@@]2(CO1)c1cc(-c3cccnc3F)ccc1Oc1c2cc(C2=CCOCC2)nc1F	
0.2 nM	3 nM	NC1=N[C@@]2(CO1)c1cc(-c3cccnc3F)ccc1Oc1c2cc(N2CC[C@@H](F)C2)nc1F	
